Reference: ChEMBL document CHEMBL4840302, “Si113-prodrugs selectively activated by plasmin against hepatocellular and ovarian carcinoma” (Eur J Med Chem, 2021)
≈ marks a conversion by molar mass, not a printed value. Calls of active or inactive are those of the source. No cut-off for these calls is given here.

How the values were obtained:
[1] = Stability of the compound in human plasma assessed as half life at 3 mM measured up to 24 hrs by UV/LC-MS analysis; type: ADME, cell-free
[2] = Drug concentration in naive BALB/C mouse kidney at 21 mg/kg, ip administered as single dose incubated for 24 hrs followed by heparin treatment by LC-MS/MS analysis; type: ADME, organism-based; conditions: in vivo
In short: (§1)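 Healthy male BALB/c mice, 4–6 weeks old, given a single i.p. 21 mg/kg prodrug dose in saline. At 24 h, heparin i.p. (5000 U/kg), then sacrifice under CO2. Organs homogenised with acetonitrile containing internal standard, centrifuged, filtered and quantified by LC-MS/MS against calibration curves. n = 3 per time point.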

[3] = Drug concentration in naive BALB/C mouse liver at 21 mg/kg, ip administered as single dose incubated for 24 hrs followed by heparin treatment by LC-MS/MS analysis; type: ADME, organism-based; conditions: in vivo; in short: as §1
[4] = Drug concentration in nude female mouse ovarian tissue xenografted with human A2780 cells at 21 mg/kg, ip administered as single dose incubated for 24 hrs followed by heparin treatment by LC-MS/MS analysis; type: ADME, organism-based, Female gonad; conditions: in vivo
In short: (§2)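 Female nude mice, xenografted subcutaneously with 2.5 × 10^6 A2780TC cells or left non-xenografted, two per group. Single i.p. dose: Si113 9.5 mg/kg in DMSO or prodrug 21 mg/kg in saline. At 24 h, heparin i.p. (5000 U/kg), then sacrifice under CO2. Plasma, tumour and organs extracted with acetonitrile/internal standard and analysed by LC-MS/MS.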

[5] = Drug concentration in nude female mouse tumor mass xenografted with human A2780 cells at 21 mg/kg, ip administered as single dose incubated for 24 hrs followed by heparin treatment by LC-MS/MS analysis; type: ADME, organism-based, Neoplasm; conditions: in vivo; in short: as §2
[6] = Aqueous solubility of the compound at 1 mg incubated for 24 hrs under shaking condition by LC-MS/MS analysis; type: physicochemical; conditions: water
plasmin = plasmin (Homo sapiens, UniProt P00747); test: Stability of the compound in human plasmin solution assessed as half life at 7.5 mM measured up to 24 hrs by UV/LC-MS analysis; type: ADME
In short: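 Human plasmin mixed with Tris buffer (pH 7.4, 100 mM) and prodrug (7.5 mM DMSO stock), incubated at 37 °C. Samples taken from 0 to 24 h, quenched with cold acetonitrile and centrifuged; analysed by UV/LC-MS. t1/2 is time to 50% hydrolysis.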

[7] = Permeability of the compound at pH 7.4 at 500 uM incubated for 5 hrs by PAMPA based UV/LC-MS analysis; type: ADME; conditions: read-out: permeability
In short: (§3)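 Donor: compound diluted from 1 mM DMSO stock to 500 µM final in phosphate buffer (pH 7.4, 25 mM). Filter coated with 1% phosphatidylcholine in dodecane; acceptor 50% DMSO/phosphate buffer. 5 h at room temperature with gentle shaking. Donor and acceptor measured by UV/LC-MS; Papp and %MR calculated by equation. Three independent experiments.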

A2780TC [8] = test: Antitumor activity against paclitaxel resistant human A2780TC cells xenografted in nude mouse assessed as reduction in tumor growth at 5 mg/kg/day, ip administered for 5 days/ week and measured every 7 days for 21 days; type: functional, organism-based; conditions: time 21.0 day
[9] = target: T1, Serine/threonine-protein kinase Sgk1 (Homo sapiens) (UniProt O00141); test: Inhibition of Sgk1 (unknown origin) at 0.6 uM using peptide substrate incubated for 30 mins in the presence of ATP by scintillation counting method relative to control
T1 sequence (whole entry): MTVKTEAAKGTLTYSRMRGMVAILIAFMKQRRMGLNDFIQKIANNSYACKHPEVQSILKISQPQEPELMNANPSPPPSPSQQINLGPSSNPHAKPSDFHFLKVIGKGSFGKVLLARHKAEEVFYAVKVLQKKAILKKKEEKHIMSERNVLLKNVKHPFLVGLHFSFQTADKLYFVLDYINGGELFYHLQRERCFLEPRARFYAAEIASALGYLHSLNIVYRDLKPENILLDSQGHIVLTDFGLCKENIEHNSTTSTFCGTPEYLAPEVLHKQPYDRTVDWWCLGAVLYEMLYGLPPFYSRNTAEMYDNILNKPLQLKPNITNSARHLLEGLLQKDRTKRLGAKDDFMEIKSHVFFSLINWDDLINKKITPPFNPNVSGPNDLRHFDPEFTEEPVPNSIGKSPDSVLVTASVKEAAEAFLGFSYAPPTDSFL

HepG2 [10] = test: Cytotoxicity against human HepG2 cells assessed as reduction in cell viability measured after 48 hrs by MTT assay; type: functional, cell-based; conditions: HepG2, 48 h
In short: (§4)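 HepG2, Huh-7 or A2780 cells in DMEM with 10% FBS, 37 °C, 5% CO2. 2.5 × 10^4 cells seeded per well; compounds in DMSO added next day at 0.1, 1.0, 10.0 and 100.0 µM for 24, 48 or 72 h. IC50 from MTT dose-response by sigmoid fit. Means ± S.D. of three independent experiments in triplicate.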

A2780 [11] = test: Cytotoxicity against human A2780 cells assessed as reduction in cell viability measured after 24 hrs by MTT assay; type: functional, cell-based; conditions: A2780, 24 h; in short: as §4
Huh-7 [12] = test: Cytotoxicity against human Huh-7 cells assessed as reduction in cell viability measured after 72 hrs by MTT assay; type: functional, cell-based; conditions: Huh-7, 72 h; in short: as §4
Huh-7 [13] = test: Cytotoxicity against human Huh-7 cells assessed as reduction in cell viability measured after 48 hrs by MTT assay; type: functional, cell-based; conditions: Huh-7, 48 h; in short: as §4
A2780TC [14] = test: Antitumor activity against paclitaxel resistant human A2780TC cells xenografted in nude mouse assessed as reduction in tumor volume at 9.3 mg/kg/day, ip administered for 5 days/ week and measured every 7 days for 21 days; type: functional, organism-based; conditions: time 21.0 day
HepG2 [15] = test: Cytotoxicity against human HepG2 cells assessed as reduction in cell viability measured after 24 hrs by MTT assay; type: functional, cell-based; conditions: HepG2, 24 h; in short: as §4
A2780 [16] = test: Cytotoxicity against human A2780 cells assessed as reduction in cell viability measured after 72 hrs by MTT assay; type: functional, cell-based; conditions: A2780, 72 h; in short: as §4
HepG2 [17] = test: Antitumor activity against human HepG2 cells xenografted in female nude mouse assessed as reduction in tumor growth at 9.5 mg/kg, ip administered for 5 days/week and measured every 7 days for 21 days; type: functional, organism-based; conditions: time 21.0 day, in the assay text read “administered daily” for “administered for 5 days/week”
In short: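 HepG2 cells (2.5 × 10^6, in 1:1 serum-free RPMI/Matrigel) injected subcutaneously in the dorsal posterior-lateral right region of 6-week-old female nude mice. Five mice per group, randomised. Dosing i.p. five days/week, started when tumours reached 100 mm3. Si113 was given in DMSO and prodrugs in saline, dosed to equal molar amounts. Caliper volume (π/6 × a2 × b) measured every 7 days; on day 21 tumours were excised and weighed.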

[18] = target: T1, Serine/threonine-protein kinase Sgk1 (Homo sapiens); test: Inhibition of Sgk1 (unknown origin) at 12.5 uM using peptide substrate incubated for 30 mins in the presence of ATP by scintillation counting method relative to control
HepG2 [19] = test: Cytotoxicity against human HepG2 cells assessed as reduction in cell viability measured after 72 hrs by MTT assay; type: functional, cell-based; conditions: HepG2, 72 h; in short: as §4
A2780TC [20] = test: Antitumor activity against paclitaxel resistant human A2780TC cells xenografted in nude mouse assessed as reduction in tumor volume at 9.3 mg/kg/day, ip administered for 5 days/ week and measured every 7 days for 21 days in the presence of paclitaxel; type: functional, organism-based; conditions: time 21.0 day
A2780 [21] = test: Cytotoxicity against human A2780 cells assessed as reduction in cell viability measured after 48 hrs by MTT assay; type: functional, cell-based; conditions: A2780, 48 h; in short: as §4
[22] = Permeability of the compound at pH 7.4 assessed as membrane retension at 500 uM incubated for 5 hrs by PAMPA based UV/LC-MS analysis; type: ADME; conditions: pH 7.4, 5 h; in short: as §3
Huh-7 [23] = test: Cytotoxicity against human Huh-7 cells assessed as reduction in cell viability measured after 24 hrs by MTT assay; type: functional, cell-based; conditions: Huh-7, 24 h; in short: as §4
[24] = Drug concentration in nude female mouse tumor mass xenografted with human A2780 cells at 9.5 mg/kg, ip administered as single dose incubated for 24 hrs followed by heparin treatment by LC-MS/MS analysis; type: ADME, organism-based, Neoplasm; conditions: in vivo; in short: as §2
[25] = Metabolic stability in human liver microsomes assessed as parent compound remaining at 50 uM incubated for 1 hr in the presence of NADPH regenerating system by UV/LC-MS analysis; type: ADME, Microsome; conditions: read-out: Stability
In short: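 Human liver microsomes (0.2 mg/mL) with NADPH regenerating system and 50 µM compound in DMSO/phosphate buffer (pH 7.4, 25 mM), 1 h at 37 °C. Reaction quenched with acetonitrile and centrifuged; supernatant dried, taken up in methanol, and unmetabolised compound measured by UV/LC-MS. Three independent experiments.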

[26] = Drug concentration in nude female mouse ovarian tissue xenografted with human A2780 cells at 9.5 mg/kg, ip administered as single dose incubated for 24 hrs followed by heparin treatment by LC-MS/MS analysis; type: ADME, organism-based, Female gonad; conditions: in vivo; in short: as §2

plasmin, sequence (P00747 97-580 limits assumed): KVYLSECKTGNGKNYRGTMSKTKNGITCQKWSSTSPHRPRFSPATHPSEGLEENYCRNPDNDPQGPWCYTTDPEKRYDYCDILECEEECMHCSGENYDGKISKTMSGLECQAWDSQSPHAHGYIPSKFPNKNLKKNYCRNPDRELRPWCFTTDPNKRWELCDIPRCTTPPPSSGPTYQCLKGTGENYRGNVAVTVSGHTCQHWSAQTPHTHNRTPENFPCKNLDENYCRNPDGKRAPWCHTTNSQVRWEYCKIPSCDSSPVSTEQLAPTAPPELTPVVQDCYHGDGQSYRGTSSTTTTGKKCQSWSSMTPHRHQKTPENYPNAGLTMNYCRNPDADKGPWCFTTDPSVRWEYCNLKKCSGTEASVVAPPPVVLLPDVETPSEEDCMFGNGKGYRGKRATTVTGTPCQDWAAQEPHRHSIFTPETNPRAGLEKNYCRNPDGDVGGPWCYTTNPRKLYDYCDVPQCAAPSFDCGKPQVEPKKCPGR
plasmin, sequence (P00747 581-810 limits assumed): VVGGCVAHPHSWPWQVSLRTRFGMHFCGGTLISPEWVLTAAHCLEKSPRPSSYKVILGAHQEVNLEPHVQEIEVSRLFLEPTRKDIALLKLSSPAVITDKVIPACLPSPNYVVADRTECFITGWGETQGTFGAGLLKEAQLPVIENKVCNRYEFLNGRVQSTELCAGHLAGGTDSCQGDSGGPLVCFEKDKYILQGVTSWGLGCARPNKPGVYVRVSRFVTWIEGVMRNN

Question: With `C[C@@H](N)C(=O)N[C@@H](Cc1ccccc1)C(=O)N[C@@H](CCCCN)C(=O)OCCNc1nc(NCCc2ccccc2)c2cnn(/C=C/c3ccccc3)c2n1.O=C(O)C(F)(F)F.O=C(O)C(F)(F)F` as the compound, how does the half-life [1] read?
Answer: The half-life was 0.3 h.

Question: What about the Drug uptake [2] of the same compound?
Answer: The Drug uptake was 1.77 nmol/g.

Question: And the Drug uptake [3]?
Answer: The Drug uptake was 0.81 nmol/g.

Question: And the Drug uptake [4]?
Answer: The Drug uptake was 4.11 nmol/g.

Question: What about the Drug uptake [5] of the same compound?
Answer: Its Drug uptake is 5.69 nmol/g.

Question: And the solubility thermodynamic at 24 h [6]?
Answer: The solubility thermodynamic at 24 h was > 1000 µg/mL.

Question: What about the half-life at 7500 µM (plasmin) of the same compound?
Answer: Its half-life at 7500 µM is 1.5 h.

Question: What about the Papp at 5 h, 500 µM [7] of the same compound?
Answer: The Papp at 5 h, 500 µM was 0.2 ×10⁻⁶ cm/s.

Question: Which results are given for `C[C@@H](N)C(=O)N[C@@H](Cc1ccccc1)C(=O)N[C@@H](CCCCN)C(=O)NCCCCC(=O)OCCNc1nc(NCCc2ccccc2)c2cnn(/C=C/c3ccccc3)c2n1.O=C(O)C(F)(F)F.O=C(O)C(F)(F)F`?
Answer: half-life [1]: 4.6 h; Drug uptake [2]: 3.01 nmol/g; Drug uptake [3]: 11.05 nmol/g; solubility thermodynamic at 24 h [6]: > 1000 µg/mL; half-life at 7500 µM (plasmin): 3.1 h; Papp at 5 h, 500 µM [7]: 0.2 ×10⁻⁶ cm/s

Question: For `CC(=O)O[C@H]1C(=O)[C@@]2(C)[C@H]([C@H](OC(=O)c3ccccc3)[C@]3(O)C[C@H](OC(=O)[C@H](O)[C@@H](NC(=O)c4ccccc4)c4ccccc4)C(C)=C1C3(C)C)[C@]1(OC(C)=O)CO[C@@H]1C[C@@H]2O`, which Activity (A2780TC [8]) is on record?
Answer: The Activity was “inactive”.

Question: For `OCCNc1nc(NCCc2ccccc2)c2cnn(/C=C/c3ccccc3)c2n1`, which inhibition [9] is on record?
Answer: Its inhibition is 75%.

Question: And the IC50 (HepG2 [10])?
Answer: Its IC50 is 8.29 µM.

Question: And the IC50 (A2780 [11])?
Answer: The IC50 was 25.6 µM.

Question: And the IC50 (Huh-7 [12])?
Answer: The IC50 was 0.58 µM.

Question: What about the IC50 (Huh-7 [13]) of the same compound?
Answer: The IC50 was 1.88 µM.

Question: And the Activity (A2780TC [14])?
Answer: The Activity was “Active”.

Question: And the IC50 (HepG2 [15])?
Answer: Its IC50 is 15.9 µM.

Question: And the IC50 (A2780 [16])?
Answer: The IC50 was 3.47 µM.

Question: What about the Activity (HepG2 [17]) of the same compound?
Answer: Its Activity is “Active”.

Question: And the solubility thermodynamic at 24 h [6]?
Answer: The solubility thermodynamic at 24 h was 0.4 µg/mL (≈ 0.999 µM).

Question: What about the inhibition [18] of the same compound?
Answer: The inhibition was > 90%.

Question: And the IC50 (HepG2 [19])?
Answer: The IC50 was 3.15 µM.

Question: What about the Activity (A2780TC [20]) of the same compound?
Answer: The Activity was “Active”.

Question: And the IC50 (A2780 [21])?
Answer: Its IC50 is 4.56 µM.

Question: What about the permeability [22] of the same compound?
Answer: The permeability was 86.2%.

Question: What about the IC50 (Huh-7 [23]) of the same compound?
Answer: Its IC50 is 2.05 µM.

Question: And the Drug uptake [24]?
Answer: The Drug uptake was 2.2 nmol/g.

Question: And the remaining at 1 h, 50 µM [25]?
Answer: Its remaining at 1 h, 50 µM is 84%.

Question: What about the Drug uptake [26] of the same compound?
Answer: Its Drug uptake is 1.89 nmol/g.

Question: What about the Papp at 5 h, 500 µM [7] of the same compound?
Answer: Its Papp at 5 h, 500 µM is 2.6 ×10⁻⁶ cm/s.
